Experimental data reported in PMC5516171 (Clinical Pharmacology in Drug Development, 2016).
“Also recorded” adds a separate entry of the source.

How the values were obtained:
[1] = tested on: rat peritoneal mast cells; test: In vitro mast cell degranulation, rat peritoneal mast cells; format: cell-based
In short: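 Freshly isolated rat peritoneal mast cells were resuspended in RPMI 1640 with 1% FBS. They were given increasing concentrations of the excipient peptide (up to 250 μg/mL), the siRNA drug substance (up to 1000 μg/mL), or both combined. Incubation was 37°C for 10 or 30 min. Supernatant histamine (nM ± SD) and chymase measured degranulation; LDH measured viability.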

[2] = tested on: human mast cell line HMC‐1; test: In vitro mast cell degranulation, human mast cell line HMC‐1; format: cell-based; details: HMC‐1 cells, 37°C, 30 minutes; up to 250 μg/mL ARC‐EX1 and ARC‐520 API
In short: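 HMC‑1 human mast cells were cultured in Iscove's medium with 2% FBS. They were exposed to increasing concentrations, up to 250 μg/mL, of the excipient peptide, the siRNA drug substance, or both combined. The positive control was phorbol myristate acetate plus calcium ionophore A23187. Incubation was 37°C for 30 min. Supernatants were assayed for histamine and β‑hexosaminidase (degranulation) and for LDH (viability).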

## ARC‐EX1: delivery excipient: masked, hepatocyte‐targeted L‐melittin‐derived peptide; masking group carboxydimethyl maleic anhydride N‐acetyl galactosamine (LIGAILKVLATGLPTLISWIKNKRKQ; CDM-NAG masking groups)
[1]; 10 and 30 minutes of incubation
  Concentration at which maximum histamine release was observed: ≥ 10000 ng/mL
[1]; 37°C, 10 or 30 minutes, up to 250 μg/mL ARC‐EX1 or 1000 μg/mL ARC‐520 API
  Mast cell degranulation and histamine release: major trigger; also recorded: induced mast cell degranulation and histamine release in a dose‐dependent manner
[2]
  Mast cell degranulation and histamine release: major trigger
